Measured values as given in ChEMBL document CHEMBL4402563, “Preclinical Optimization of gp120 Entry Antagonists as anti-HIV-1 Agents with Improved Cytotoxicity and ADME Properties through Rational Design, Synthesis, and Antiviral Evaluation” (J Med Chem, 2020).

Tests used:
[1] = Cytotoxicity against dog Cf2Th-CCR5 cells infected with CD4-dependent pseudovirus HIV1 ADA incubated for 48 hrs by MTS assay
[2] = system: Human immunodeficiency virus 1; assay: Antiviral activity against HIV1 HXB2 infected in human TZM-bl cells preincubated for 30 min followed by viral infection and measured after 3 days by luciferase based assay; assay type: functional, organism-based; details: Human immunodeficiency virus 1, M:B_HXB2R
In short: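 Single-cycle pseudovirus carrying HXB2 Env (CXCR4-tropic), made in HEK293T by co-transfecting an Env-deleted backbone (pSG3Δenv or pNL4-3.Luc.R-E-) with an Env plasmid. TZM-bl cells were seeded at 1 × 10^4/well and grown overnight. Virus was pretreated with graded compound concentrations, then added. Cells were washed and lysed, and IC50 was taken from percent inhibition.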

[3] = system: Human immunodeficiency virus 1; assay: Antiviral activity against HIV1-3B infected in human H9 cells assessed as inhibition in cell to cell HIV1 transmission to human TZM-bl acceptor cells incubated for 24 hrs by luciferase based assay; assay type: functional, organism-based; details: Human immunodeficiency virus 1, 3B
[4] = system: Human immunodeficiency virus 1; assay: Antiviral activity against HIV1-ADA infected in human MOLT4 cells assessed as inhibition in cell to cell HIV1 transmission to human TZM-bl acceptor cells incubated for 24 hrs by luciferase based assay; assay type: functional, organism-based; details: Human immunodeficiency virus 1, 24 h
[5] = system: TZM; assay: Cytotoxicity against human TZM-bl cells incubated for 3 days by MTS assay; assay type: cell-based; details: 72 h
[6] = system: Human immunodeficiency virus 1; assay: microbe, parasite or virus in culture; details: Human immunodeficiency virus 1, subtypeA
[7] = system: Human immunodeficiency virus 1; assay: microbe, parasite or virus in culture; details: Human immunodeficiency virus 1, subtypeA; remark: listed apart in the source

Question: For `CC1(C)CC(NC(=O)C(=O)Nc2ccc(Cl)cc2)CC(C)(C)N1`, which Activity [1] is on record?
Answer: Non-Toxic

Question: With `COc1cnc(-n2cnc(C)n2)c2[nH]cc(C(=O)C(=O)N3CCN(C(=O)c4ccccc4)CC3)c12` as the molecule, how does the IC50 [2] read?
Answer: < 0.001 µM

Question: What about the IC50 [3] of the same molecule?
Answer: 0.02 µM

Question: And the IC50 [4]?
Answer: 0.2 µM

Question: What does the source list for `NC[C@@H](NC(=O)c1ccc(-c2ccc(C(F)(F)F)cn2)[nH]1)c1ncc(CO)s1`?
Answer: IC50 [2]: 0.96 µM; CC50 [5]: > 122 µM

Question: Which IC50 [2] does the source give for `CC(C)(N)[C@H](NC(=O)c1ccc(-c2ccc(C(F)(F)F)cn2)[nH]1)c1nc(CO)cs1` here?
Answer: 0.58 µM

Question: What about the CC50 [5] of the same molecule?
Answer: 59 µM

Question: Which IC50 [2] does the source give for `NC[C@H](NC(=O)c1ccc(-c2ccc(Cl)cn2)[nH]1)c1ncc(CO)s1` here?
Answer: 2.7 µM

Question: And the CC50 [5]?
Answer: 142 µM

Question: Which IC50 [2] does the source give for `NC[C@@H](NC(=O)c1ccc(-c2ccc(C(F)(F)F)nc2)[nH]1)c1nc(CO)cs1` here?
Answer: 12.7 µM

Question: With `Cc1cc(-c2ccc(C(F)(F)F)cn2)[nH]c1C(=O)N[C@H](c1ncc(CO)s1)C(C)(C)N` as the molecule, how does the IC50 [2] read?
Answer: 0.43 µM

Question: And the CC50 [5]?
Answer: 37.5 µM

Question: With `NC[C@@H](NC(=O)c1ccc(-c2ccc(F)cn2)[nH]1)c1nc(CO)cs1` as the molecule, how does the IC50 [2] read?
Answer: > 11 µM

Question: With `COc1cc(-c2ccc(C(=O)N[C@@H](CN)c3nc(CO)cs3)[nH]2)ccn1` as the molecule, how does the IC50 [2] read?
Answer: > 11 µM

Question: What about the CC50 [5] of the same molecule?
Answer: > 133 µM

Question: Which IC50 [2] does the source give for `Cc1cc(-c2ccc(Cl)cn2)[nH]c1C(=O)N[C@@H](CN)c1ncc(CO)s1` here?
Answer: 2.4 µM

Question: And the CC50 [5]?
Answer: 95 µM

Question: Which IC50 [2] does the source give for `NC[C@@H](NC(=O)c1ccc(-c2ccc(C(F)(F)F)cn2)[nH]1)c1nc(CO)cs1` here?
Answer: 0.59 µM

Question: What about the CC50 [5] of the same molecule?
Answer: 94.3 µM

Question: Which IC50 [2] does the source give for `Cc1ccc(-c2ccc(C(=O)N[C@H](CN)c3nc(CO)cs3)[nH]2)nc1` here?
Answer: 9.6 µM

Question: Which IC50 [2] does the source give for `NC[C@H](NC(=O)c1ccc(-c2ccc(C(F)(F)F)cn2)[nH]1)c1nc(C(O)CO)cs1` (stereo partly specified) here?
Answer: 3.8 µM

Question: What about the CC50 [5] of the same molecule?
Answer: > 113 µM

Question: For `NC[C@@H](NC(=O)c1ccc(-c2ccc(C(F)(F)F)cn2)[nH]1)c1nc(CCCO)cs1`, which IC50 [2] is on record?
Answer: 2.3 µM

Question: And the CC50 [5]?
Answer: > 114 µM

Question: Which Activity [1] does the source give for `Cc1cc(-c2ccc(C(F)(F)F)cn2)[nH]c1C(=O)N[C@H](CN)c1nc(CO)cs1` here?
Answer: Non-Toxic

Question: What does the source list for `NC[C@H](NC(=O)c1ccc(-c2ccc(Cl)nc2)[nH]1)c1nc(CO)cs1`?
Answer: IC50 [2]: > 11 µM; CC50 [5]: > 132 µM

Question: With `Cc1cc(-c2ccc(C(F)(F)F)cn2)[nH]c1C(=O)N[C@@H](c1ncc(CO)s1)C(C)(C)N` as the molecule, how does the IC50 [2] read?
Answer: 0.6 µM

Question: What about the CC50 [5] of the same molecule?
Answer: 35.3 µM

Question: With `Cc1cc(-c2ccc(C(F)(F)F)cn2)[nH]c1C(=O)N[C@@H](CN)c1nc(CO)cs1` as the molecule, how does the CC50 [5] read?
Answer: 85 µM

Question: With `NC[C@@H](NC(=O)c1ccc(-c2ccc(Cl)cn2)[nH]1)c1nc(CO)cs1` as the molecule, how does the IC50 [2] read?
Answer: 5 µM

Question: And the CC50 [5]?
Answer: > 132 µM

Question: With `Cc1cc(-c2ccc(C(F)(F)F)cn2)[nH]c1C(=O)N[C@H](CN)c1ncc(CO)s1` as the molecule, how does the CC50 [5] read?
Answer: 92.8 µM

Question: For `NC[C@H](NC(=O)c1ccc(-c2ncc(Cl)cn2)[nH]1)c1nc(CO)cs1`, which IC50 [2] is on record?
Answer: > 15.8 µM

Question: And the CC50 [5]?
Answer: > 66 µM

Question: With `NC[C@H](NC(=O)c1ccc(-c2ccc(C(F)(F)F)cn2)[nH]1)c1ncc(C(O)CO)s1` (stereo partly specified) as the molecule, how does the IC50 [2] read?
Answer: 5.9 µM

Question: And the CC50 [5]?
Answer: > 113 µM

Question: What does the source list for `CC(C)(N)[C@H](NC(=O)c1ccc(-c2ccc(C(F)(F)F)cn2)[nH]1)c1ncc(CO)s1`?
Answer: IC50 [2]: 0.5 µM; CC50 [5]: 42.4 µM

Question: Which IC50 [2] does the source give for `NC[C@@H](NC(=O)c1ccc(-c2ccc(C(F)(F)F)nn2)[nH]1)c1nc(CO)cs1` here?
Answer: > 12 µM

Question: What about the CC50 [5] of the same molecule?
Answer: > 73 µM

Question: What does the source list for `Cc1cc(-c2ccc(Cl)cn2)[nH]c1C(=O)N[C@H](CN)c1ncc(CO)s1`?
Answer: IC50 [2]: 1.2 µM; CC50 [5]: 98.3 µM

Question: With `CC(C)(N)[C@@H](NC(=O)c1ccc(-c2ccc(C(F)(F)F)cn2)[nH]1)c1nc(CO)cs1` as the molecule, how does the IC50 [2] read?
Answer: 1.7 µM

Question: And the CC50 [5]?
Answer: 61 µM

Question: Which IC50 [2] does the source give for `NC[C@H](NC(=O)c1ccc(-c2ccc(C(F)(F)F)cn2)[nH]1)c1nccs1` here?
Answer: 1.2 µM

Question: And the CC50 [5]?
Answer: 93.6 µM

Question: Which results are given for `NC[C@@H](NC(=O)c1ccc(-c2ccc(C(F)(F)F)cn2)[nH]1)c1nc(CCO)cs1`?
Answer: IC50 [2]: 1.7 µM; CC50 [5]: 100 µM

Question: What does the source list for `NC[C@@H](NC(=O)c1ccc(-c2ccc(C(F)(F)F)cn2)[nH]1)c1nccs1`?
Answer: IC50 [2]: 2 µM; CC50 [5]: 89.3 µM

Question: For `NC[C@@H](NC(=O)c1ccc(-c2ncc(Cl)cn2)[nH]1)c1nc(CO)cs1`, which IC50 [2] is on record?
Answer: > 15.8 µM

Question: What does the source list for `NC[C@H](NC(=O)c1ccc(-c2ccc(F)cn2)[nH]1)c1nc(CO)cs1`?
Answer: IC50 [2]: > 11 µM; CC50 [5]: > 138 µM

Question: What does the source list for `NC[C@@H](NC(=O)c1ccc(-c2ccc(C(F)(F)F)cc2)[nH]1)c1ncc(CO)s1`?
Answer: CC50 [5]: 42.4 µM; IC50 [6]: 0.7 µM; IC50 [7]: 0.8 µM

Question: For `COc1cc(-c2ccc(C(=O)N[C@H](CN)c3nc(CO)cs3)[nH]2)ccn1`, which IC50 [2] is on record?
Answer: > 11 µM

Question: For `NC[C@H](NC(=O)c1ccc(-c2ccc(Cl)cn2)[nH]1)c1nc(CO)cs1`, which IC50 [2] is on record?
Answer: 1.7 µM

Question: For `NC[C@H](NC(=O)c1ccc(-c2ccc(C(F)(F)F)cn2)[nH]1)c1nc(CO)c(CO)s1`, which IC50 [2] is on record?
Answer: > 13 µM

Question: For `CC(C)(N)[C@@H](NC(=O)c1ccc(-c2ccc(C(F)(F)F)cn2)[nH]1)c1ncc(CO)s1`, which IC50 [2] is on record?
Answer: 0.52 µM

Question: And the CC50 [5]?
Answer: 74 µM

Question: Which IC50 [2] does the source give for `NC[C@@H](NC(=O)c1ccc(-c2ccc(Cl)cn2)[nH]1)c1ncc(CO)s1` here?
Answer: 0.85 µM

Question: What about the CC50 [5] of the same molecule?
Answer: 144 µM

Question: With `Cc1ccc(-c2ccc(C(=O)N[C@@H](CN)c3nc(CO)cs3)[nH]2)nc1` as the molecule, how does the IC50 [2] read?
Answer: > 11 µM

Question: And the CC50 [5]?
Answer: > 140 µM

Question: Which IC50 [2] does the source give for `NC[C@@H](NC(=O)c1ccc(-c2ccc(C(F)(F)F)cn2)[nH]1)c1ncc(C(O)CO)s1` (stereo partly specified) here?
Answer: 2.1 µM

Question: Which results are given for `NC[C@H](NC(=O)c1ccc(-c2ccc(C(F)(F)F)cn2)[nH]1)c1nc(CO)cs1`?
Answer: IC50 [2]: 0.3 µM; CC50 [5]: 77.9 µM

Question: Which IC50 [2] does the source give for `NC[C@@H](NC(=O)c1ccc(-c2ccc(C(F)(F)F)cn2)[nH]1)c1nc(CO)c(CO)s1` here?
Answer: 1.8 µM

Question: What about the CC50 [5] of the same molecule?
Answer: > 113 µM

Question: For `NC[C@H](NC(=O)c1ccc(-c2ccc(C(F)(F)F)cn2)[nH]1)c1ncc(CO)s1`, which IC50 [2] is on record?
Answer: 1.2 µM

Question: With `NC[C@H](NC(=O)c1ccc(-c2ccc(C(F)(F)F)cn2)[nH]1)c1nc(CCCO)cs1` as the molecule, how does the IC50 [2] read?
Answer: 0.89 µM

Question: What about the CC50 [5] of the same molecule?
Answer: 81.2 µM

Question: Which IC50 [2] does the source give for `NC[C@H](NC(=O)c1ccc(-c2ccc(C(F)(F)F)nc2)[nH]1)c1nc(CO)cs1` here?
Answer: 11.9 µM

Question: What about the CC50 [5] of the same molecule?
Answer: > 122 µM

Question: Which IC50 [2] does the source give for `NC[C@H](NC(=O)c1ccc(-c2ccc(C(F)(F)F)nn2)[nH]1)c1nc(CO)cs1` here?
Answer: > 12 µM

Question: Which IC50 [2] does the source give for `NC[C@H](NC(=O)c1ccc(-c2ccc(C(F)(F)F)cn2)[nH]1)c1nc(CCO)cs1` here?
Answer: 0.76 µM

Question: And the CC50 [5]?
Answer: 91 µM

Question: For `NC[C@@H](NC(=O)c1ccc(-c2ccc(C(F)(F)F)cn2)[nH]1)c1nc(C(O)CO)cs1` (stereo partly specified), which IC50 [2] is on record?
Answer: 5.2 µM

Question: With `NC[C@@H](NC(=O)c1ccc(-c2ccc(Cl)nc2)[nH]1)c1nc(CO)cs1` as the molecule, how does the IC50 [2] read?
Answer: > 11 µM

Question: Which results are given for `CC(CN)(NC(=O)c1ccc(-c2ccc(C(F)(F)F)cn2)[nH]1)c1nc(CO)cs1` (racemic)?
Answer: IC50 [2]: 5.1 µM; CC50 [5]: > 70.5 µM

Question: For `Cc1cc(-c2ccc(C(F)(F)F)cn2)[nH]c1C(=O)NC(C)(CN)c1nc(CO)cs1` (racemic), which IC50 [2] is on record?
Answer: 2.6 µM

Question: And the CC50 [5]?
Answer: > 68.3 µM
